Assay results from ChEMBL document CHEMBL4270612, “Discovery of dual GyrB/ParE inhibitors active against Gram-negative bacteria” (Eur J Med Chem, 2018).
Converted amounts (≈) assume the structure as drawn.

How the values were obtained:
[1] = Growth inhibition of human A549 cells; format: cell-based
DNA gyrase subunit B = DNA gyrase subunit B (Escherichia coli, UniProt P0AES6); experiment: Inhibition of Escherichia coli GyrB (1 to 220 residues) expressed in Escherichia coli BL21(DE3)
Pseudomonas aeruginosa [2] = experiment: Antibacterial activity against Pseudomonas aeruginosa PAO1 after 24 hrs by broth microdilution method; format: functional; details: PAO1, 24 h
In short: (§1)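 Broth microdilution per CLSI. Bacterial suspension adjusted to 1×10^6 CFU/mL in cation-adjusted Mueller–Hinton broth and mixed 1:1 with 2-fold serial compound dilutions. Final DMSO 2.5% v/v. Plates incubated at 35 °C with shaking at 140 rpm for 24 h.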

Escherichia coli [3] = experiment: Antibacterial activity against tolC deficient Escherichia coli after 24 hrs by broth microdilution method; format: functional
In short: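 Broth microdilution per CLSI guidelines. Inoculum adjusted to 1×10^6 CFU/mL in cation-adjusted Mueller–Hinton broth, added 1:1 to 2-fold serial compound dilutions; final DMSO 2.5% v/v. Plates incubated 35 °C, 140 rpm, 24 h.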

Pseudomonas aeruginosa [4] = experiment: Antibacterial activity against Pseudomonas aeruginosa harboring MexABCDXY deletion mutant after 24 hrs by broth microdilution method; format: functional
In short: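 Broth microdilution per CLSI. Bacterial suspensions adjusted to 1×10^6 CFU/mL in cation-adjusted Mueller–Hinton broth, mixed 1:1 with 2-fold serial compound dilutions (final DMSO 2.5% v/v). Incubation 35 °C, 140 rpm, 24 h.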

Escherichia coli [5] = experiment: Antibacterial activity against Escherichia coli after 24 hrs by broth microdilution method; format: functional; in short: as §1
[6] = molecular target: DNA topoisomerase 4 subunit B (Escherichia coli K-12, UniProt P20083); experiment: Inhibition of Escherichia coli ParE
Chain of DNA topoisomerase 4 subunit B (P20083 whole entry): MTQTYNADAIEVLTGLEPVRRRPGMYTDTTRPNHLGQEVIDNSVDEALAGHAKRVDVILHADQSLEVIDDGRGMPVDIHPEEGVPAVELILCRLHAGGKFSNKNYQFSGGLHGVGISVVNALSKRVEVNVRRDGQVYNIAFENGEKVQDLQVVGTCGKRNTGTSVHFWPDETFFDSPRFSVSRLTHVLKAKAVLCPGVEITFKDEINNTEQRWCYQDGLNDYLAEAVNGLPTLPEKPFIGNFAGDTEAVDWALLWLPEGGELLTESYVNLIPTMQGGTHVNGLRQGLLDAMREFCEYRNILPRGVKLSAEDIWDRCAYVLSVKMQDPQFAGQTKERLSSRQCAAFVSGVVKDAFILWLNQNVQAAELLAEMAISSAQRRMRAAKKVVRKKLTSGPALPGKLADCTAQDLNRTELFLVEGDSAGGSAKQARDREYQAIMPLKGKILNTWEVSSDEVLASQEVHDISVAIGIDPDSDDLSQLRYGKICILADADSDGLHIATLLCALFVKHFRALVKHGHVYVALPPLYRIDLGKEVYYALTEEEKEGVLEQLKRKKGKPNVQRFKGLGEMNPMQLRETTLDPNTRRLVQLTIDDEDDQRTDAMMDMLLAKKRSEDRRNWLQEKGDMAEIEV

[7] = Dissociation constant, pKa of compound by pH metric method; format: physicochemical
In short: (§2)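 Potentiometric (pH-metric) titration on an automated titrator, Gold Standard pH metric assay, run in triplicate.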

Pseudomonas aeruginosa [8] = experiment: Antibacterial activity against Pseudomonas aeruginosa ARC3505 after 24 hrs by broth microdilution method; format: functional; details: ARC3505, 24 h; in short: as §1
Pseudomonas aeruginosa [9] = experiment: Antibacterial activity against Pseudomonas aeruginosa ARC3916 after 24 hrs by broth microdilution method; format: functional; details: ARC3916, 24 h; in short: as §1
Acinetobacter baumannii [10] = experiment: Antibacterial activity against Acinetobacter baumannii ARC3515 after 24 hrs by broth microdilution method; format: functional; details: ARC3515, 24 h; in short: as §1
Acinetobacter baumannii [11] = experiment: Antibacterial activity against Acinetobacter baumannii ARC3659 after 24 hrs by broth microdilution method; format: functional; details: ARC3659, 24 h; in short: as §1
Pseudomonas aeruginosa [12] = experiment: Antibacterial activity against Pseudomonas aeruginosa ARC3606 after 24 hrs by broth microdilution method; format: functional; details: ARC3606, 24 h; in short: as §1
Acinetobacter baumannii [13] = experiment: Antibacterial activity against Acinetobacter baumannii ARC3513 after 24 hrs by broth microdilution method; format: functional; details: ARC3513, 24 h; in short: as §1
Acinetobacter baumannii [14] = experiment: Antibacterial activity against Acinetobacter baumannii ARC3489 after 24 hrs by broth microdilution method; format: functional; details: ARC3489, 24 h; in short: as §1
Acinetobacter baumannii [15] = experiment: Antibacterial activity against Acinetobacter baumannii ARC3485 after 24 hrs by broth microdilution method; format: functional; details: ARC3485, 24 h; in short: as §1
Pseudomonas aeruginosa [16] = experiment: Antibacterial activity against Pseudomonas aeruginosa ARC3509 after 24 hrs by broth microdilution method; format: functional; details: ARC3509, 24 h; in short: as §1
Acinetobacter baumannii [17] = experiment: Antibacterial activity against Acinetobacter baumannii ARC3658 after 24 hrs by broth microdilution method; format: functional; details: ARC3658, 24 h; in short: as §1
Pseudomonas aeruginosa [18] = experiment: Antibacterial activity against Pseudomonas aeruginosa ARC3506 after 24 hrs by broth microdilution method; format: functional; details: ARC3506, 24 h; in short: as §1
Acinetobacter baumannii [19] = experiment: Antibacterial activity against Acinetobacter baumannii ARC3495 after 24 hrs by broth microdilution method; format: functional; details: ARC3495, 24 h; in short: as §1
Pseudomonas aeruginosa [20] = experiment: Antibacterial activity against Pseudomonas aeruginosa ARC4060 after 24 hrs by broth microdilution method; format: functional; details: ARC4060, 24 h; in short: as §1
Acinetobacter baumannii [21] = experiment: Antibacterial activity against Acinetobacter baumannii ARC2779 after 24 hrs by broth microdilution method; format: functional; details: ARC2779, 24 h; in short: as §1
Pseudomonas aeruginosa [22] = experiment: Antibacterial activity against Pseudomonas aeruginosa ARC003 after 24 hrs by broth microdilution method; format: functional; details: ARC003, 24 h; in short: as §1
Acinetobacter baumannii [23] = experiment: Antibacterial activity against Acinetobacter baumannii ARC3882 after 24 hrs by broth microdilution method; format: functional; details: ARC3882, 24 h; in short: as §1
Acinetobacter baumannii [24] = experiment: Antibacterial activity against Acinetobacter baumannii ARC3493 after 24 hrs by broth microdilution method; format: functional; details: ARC3493, 24 h; in short: as §1
Acinetobacter baumannii [25] = experiment: Antibacterial activity against Acinetobacter baumannii ARC2674 after 24 hrs by broth microdilution method; format: functional; details: ARC2674, 24 h; in short: as §1
Pseudomonas aeruginosa [26] = experiment: Antibacterial activity against Pseudomonas aeruginosa ARC3607 after 24 hrs by broth microdilution method; format: functional; details: ARC3607, 24 h; in short: as §1
Pseudomonas aeruginosa [27] = experiment: Antibacterial activity against Pseudomonas aeruginosa ARC3611 after 24 hrs by broth microdilution method; format: functional; details: ARC3611, 24 h; in short: as §1
Acinetobacter baumannii [28] = experiment: Antibacterial activity against Acinetobacter baumannii ARC3657 after 24 hrs by broth microdilution method; format: functional; details: ARC3657, 24 h; in short: as §1
Pseudomonas aeruginosa [29] = experiment: Antibacterial activity against Pseudomonas aeruginosa ARC3729 after 24 hrs by broth microdilution method; format: functional; details: ARC3729, 24 h; in short: as §1
Acinetobacter baumannii [30] = experiment: Antibacterial activity against Acinetobacter baumannii ARC3486 after 24 hrs by broth microdilution method; format: functional; details: ARC3486, 24 h; in short: as §1
Acinetobacter baumannii [31] = experiment: Antibacterial activity against Acinetobacter baumannii ARC2782 after 24 hrs by broth microdilution method; format: functional; details: ARC2782, 24 h; in short: as §1
Pseudomonas aeruginosa [32] = experiment: Antibacterial activity against Pseudomonas aeruginosa ARC3612 after 24 hrs by broth microdilution method; format: functional; details: ARC3612, 24 h; in short: as §1
Pseudomonas aeruginosa [33] = experiment: Antibacterial activity against Pseudomonas aeruginosa ARC3504 after 24 hrs by broth microdilution method; format: functional; details: ARC3504, 24 h; in short: as §1
Acinetobacter baumannii [34] = experiment: Antibacterial activity against Acinetobacter baumannii ARC2728 after 24 hrs by broth microdilution method; format: functional; details: ARC2728, 24 h; in short: as §1
[35] = Dissociation constant, basic pKa of compound by pH metric method; format: physicochemical; in short: as §2
[36] = Dissociation constant, acidic pKa of compound by pH metric method; format: physicochemical; in short: as §2

SMILES: CCNC(=O)Nc1cc(-c2nc(C(F)(F)F)cs2)c(-c2cc3ncccc3nc2N2[C@@H]3CC[C@H]2C[C@@H](N)C3)cn1
- GI50 [1]: > 40 µM
- IC50 (DNA gyrase subunit B): 0.003 µM
- MIC (Pseudomonas aeruginosa [2]): 35.5 µg/mL (≈ 62.5 µM)
- MIC (Escherichia coli [3]): 0.56 µg/mL (≈ 0.985 µM)
- MIC (Pseudomonas aeruginosa [4]): 0.56 µg/mL (≈ 0.985 µM)
- MIC (Escherichia coli [5]): 4.54 µg/mL (≈ 7.98 µM)
- IC50 [6]: 0.024 µM
- pKa [7]: 9.2

SMILES: C[C@@H](O)[C@H]1C(=O)N2C(C(=O)O)=C(S[C@@H]3CN[C@H](C(=O)N(C)C)C3)[C@H](C)[C@H]12 [MEROPENEM]
- MIC (Pseudomonas aeruginosa [8]): 2 µg/mL (≈ 5.22 µM)
- MIC (Pseudomonas aeruginosa [9]): 32 µg/mL (≈ 83.4 µM)
- MIC (Acinetobacter baumannii [10]): 4 µg/mL (≈ 10.4 µM)
- MIC (Acinetobacter baumannii [11]): 16 µg/mL (≈ 41.7 µM)
- MIC (Pseudomonas aeruginosa [12]): 4 µg/mL (≈ 10.4 µM)
- MIC (Acinetobacter baumannii [13]): 32 µg/mL (≈ 83.4 µM)
- MIC (Acinetobacter baumannii [14]): 4 µg/mL (≈ 10.4 µM)
- MIC (Acinetobacter baumannii [15]): 32 µg/mL (≈ 83.4 µM)
- MIC (Pseudomonas aeruginosa [16]): 16 µg/mL (≈ 41.7 µM)
- MIC (Acinetobacter baumannii [17]): 32 µg/mL (≈ 83.4 µM)
- MIC (Pseudomonas aeruginosa [18]): 8 µg/mL (≈ 20.9 µM)
- MIC (Acinetobacter baumannii [19]): > 64 µg/mL
- MIC (Pseudomonas aeruginosa [20]): 16 µg/mL (≈ 41.7 µM)
- MIC (Acinetobacter baumannii [21]): 16 µg/mL (≈ 41.7 µM)
- MIC (Pseudomonas aeruginosa [22]): 0.25 µg/mL (≈ 0.652 µM)
- MIC (Acinetobacter baumannii [23]): > 64 µg/mL
- MIC (Acinetobacter baumannii [24]): > 64 µg/mL
- MIC (Acinetobacter baumannii [25]): 16 µg/mL (≈ 41.7 µM)
- MIC (Pseudomonas aeruginosa [26]): 8 µg/mL (≈ 20.9 µM)
- MIC (Pseudomonas aeruginosa [27]): 4 µg/mL (≈ 10.4 µM)
- MIC (Acinetobacter baumannii [28]): 1 µg/mL (≈ 2.61 µM)
- MIC (Pseudomonas aeruginosa [29]): 32 µg/mL (≈ 83.4 µM)
- MIC (Acinetobacter baumannii [30]): > 64 µg/mL
- MIC (Acinetobacter baumannii [31]): 16 µg/mL (≈ 41.7 µM)
- MIC (Pseudomonas aeruginosa [32]): 32 µg/mL (≈ 83.4 µM)
- MIC (Pseudomonas aeruginosa [33]): 4 µg/mL (≈ 10.4 µM)
- MIC (Acinetobacter baumannii [34]): 0.25 µg/mL (≈ 0.652 µM)

SMILES: CCNC(=O)Nc1cc(-c2nc(C(F)(F)F)cs2)c(-c2cc3ncccc3nc2N2CCN(C)CC2)cn1
- GI50 [1]: > 50 µM
- IC50 (DNA gyrase subunit B): 0.003 µM
- MIC (Pseudomonas aeruginosa [2]): > 100 µg/mL
- MIC (Escherichia coli [3]): 1.08 µg/mL (≈ 1.99 µM)
- MIC (Pseudomonas aeruginosa [4]): 1.08 µg/mL (≈ 1.99 µM)
- MIC (Escherichia coli [5]): 16.8 µg/mL (≈ 31 µM)
- IC50 [6]: 0.4 µM
- pKa [7]: 7.4

SMILES: CCNC(=O)Nc1cc(-c2nc(C(F)(F)F)cs2)c(-c2cc3ncccc3nc2N2C3CC2CN(C)C3)cn1
- GI50 [1]: > 50 µM
- IC50 (DNA gyrase subunit B): 0.005 µM
- MIC (Pseudomonas aeruginosa [2]): > 60 µg/mL
- MIC (Escherichia coli [3]): 2.21 µg/mL (≈ 3.98 µM)
- MIC (Pseudomonas aeruginosa [4]): 1.1 µg/mL (≈ 1.98 µM)
- MIC (Escherichia coli [5]): 17.2 µg/mL (≈ 31 µM)
- IC50 [6]: 0.2 µM
- pKa [7]: 7.6

SMILES: CCNC(=O)Nc1cc(-c2nc(C(F)(F)F)cs2)c(-c2cc(-c3n[nH]c(=O)o3)cnc2N2[C@@H]3CC[C@H]2C[C@@H](N)C3)cn1
- IC50 (DNA gyrase subunit B): 0.004 µM
- MIC (Pseudomonas aeruginosa [2]): > 50 µg/mL
- pKa [35]: 9.5
- MIC (Escherichia coli [3]): 4.8 µg/mL (≈ 7.98 µM)
- MIC (Pseudomonas aeruginosa [4]): 0.6 µg/mL (≈ 0.997 µM)
- MIC (Escherichia coli [5]): > 50 µg/mL
- pKa [36]: 6.8
- IC50 [6]: 0.012 µM
